Assay results published in ChEMBL document CHEMBL3808334, “Synthesis and in vitro evaluation of novel triazine analogues as anticancer agents and their interaction studies with bovine serum albumin” (Eur J Med Chem, 2016).

Legend:
[1] = Growth inhibition of human SF539 cells incubated for 48 hrs by sulforhodamine B assay; assay type: functional; settings: SF-539, 48 h
How it was run: (§1)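 Cells were plated at 5,000–40,000 per well according to doubling time and preincubated 24 h at 37 °C in 5% CO2; time-zero plates were then TCA-fixed. Five concentrations (10-fold or ½-log dilutions, DMSO stock) were incubated 48 h. Cells were TCA-fixed, stained with 0.4% SRB and read at 515 nm. GI50 was taken where [(Ti−Tz)/(C−Tz)]×100 = 50.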

HT-29 [2] = assay: Growth inhibition of human HT-29 cells assessed as cell growth at 10^-8 M incubated for 48 hrs by sulforhodamine B assay; assay type: functional; settings: HT-29, 48 h, read-out: Activity
SK-MEL-28 = assay: Growth inhibition of human SK-MEL-28 cells assessed as cell growth at 10^-7 M incubated for 48 hrs by sulforhodamine B assay; assay type: functional; settings: SK-MEL-28, 48 h, read-out: Activity
[3] = Growth inhibition of human HCC2998 cells assessed as cell growth at 10^-6 M incubated for 48 hrs by sulforhodamine B assay; assay type: functional; settings: HCC 2998, 48 h, read-out: Activity
How it was run: (§2)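 Cells seeded at 5,000–40,000/well according to doubling time and preincubated 24 h at 37 °C, 5% CO2. Time-zero plates were TCA-fixed. DMSO concentrate was diluted in medium with 50 µg/ml gentamicin to give five concentrations (10-fold or ½ log steps), then exposed 48 h. Cells were TCA-fixed, stained with 0.4% SRB and read at 515 nm. Percent growth was taken against time-zero and control; GI50, TGI and LC50 derived.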

[4] = Growth inhibition of human HOP62 cells assessed as cell growth at 10^-4 M incubated for 48 hrs by sulforhodamine B assay; assay type: functional; settings: HOP-62, 48 h, read-out: Activity
SK-MEL-2 = assay: Growth inhibition of human SK-MEL-2 cells assessed as cell growth at 10 uM incubated for 48 hrs by sulforhodamine B assay; assay type: functional; settings: SK-MEL-2, 48 h, read-out: Activity
NCI-H460 = assay: Growth inhibition of human NCI-H460 cells incubated for 48 hrs by sulforhodamine B assay; assay type: functional; settings: NCI-H460, 48 h; how it was run: as §1
SN12C = assay: Growth inhibition of human SN12C cells assessed as cell growth at 10^-6 M incubated for 48 hrs by sulforhodamine B assay; assay type: functional; settings: read-out: Activity
MDA-MB-231 = assay: Growth inhibition of human MDA-MB-231 cells assessed as cell growth at 10^-6 M incubated for 48 hrs by sulforhodamine B assay; assay type: functional; settings: MDA-MB-231, 48 h, read-out: Activity
Malme-3M = assay: Growth inhibition of human MALME-3M cells assessed as cell growth at 10 uM incubated for 48 hrs by sulforhodamine B assay; assay type: functional; settings: read-out: Activity
[5] = Growth inhibition of human UACC62 cells assessed as cell growth at 10^-4 M incubated for 48 hrs by sulforhodamine B assay; assay type: functional; settings: UACC-62, 48 h, read-out: Activity
NCI-H226 = assay: Growth inhibition of human NCI-H226 cells incubated for 48 hrs by sulforhodamine B assay; assay type: functional; settings: NCI-H226, 48 h; how it was run: as §1
HT-29 [6] = assay: Growth inhibition of human HT-29 cells incubated for 48 hrs by sulforhodamine B assay; assay type: functional; settings: HT-29, 48 h; how it was run: as §1
[7] = Growth inhibition of human OVCAR5 cells assessed as cell growth at 10^-6 M incubated for 48 hrs by sulforhodamine B assay; assay type: functional; settings: OVCAR-5, 48 h, read-out: Activity
U-251 = assay: Growth inhibition of human U251 cells assessed as cell growth at 10 uM incubated for 48 hrs by sulforhodamine B assay; assay type: functional; settings: U-251, 48 h, read-out: Activity
[8] = Growth inhibition of human HL-60(TB) cells incubated for 48 hrs by sulforhodamine B assay; assay type: functional; settings: HL-60, 48 h
How it was run: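 Five-concentration, 48 h SRB screen (10-fold or ½-log dilutions from a 400× DMSO concentrate; 24 h preincubation at 37 °C, 5% CO₂; time-zero plate; A515). GI50 was solved from (Ti−Tz)/(C−Tz)×100 = 50. TGI was taken where Ti = Tz, and LC50 from (Ti−Tz)/[…].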

SK-MEL-5 = assay: Growth inhibition of human SK-MEL-5 cells assessed as cell growth at 10^-4 M incubated for 48 hrs by sulforhodamine B assay; assay type: functional; settings: SK-MEL-5, 48 h, read-out: Activity
[9] = Growth inhibition of human SF268 cells assessed as cell growth at 10^-7 M incubated for 48 hrs by sulforhodamine B assay; assay type: functional; settings: SF-268, 48 h, read-out: Activity
MCF7 = assay: Growth inhibition of human MCF7 cells assessed as cell growth at 10^-8 M incubated for 48 hrs by sulforhodamine B assay; assay type: functional; settings: MCF7, 48 h, read-out: Activity
Albumin = Albumin (Bos taurus, UniProt P02769); assay: Binding affinity to bovine serum albumin assessed as binding constant in absorption spectra by Benesie-Hildebrand plot analysis; assay type: ADME; settings: cattle, isolated protein
How it was run: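 BSA, 10 µM, in 0.1 M phosphate buffer pH 7.4, titrated with compound (0–20 µM per the figure; diluted from 10⁻³ mol L⁻¹ DMSO stocks). Run at 300 K in a 1 cm quartz cell. UV spectra taken 200–800 nm after 5 min equilibration; fluorescence excited at 280 nm, emission 351 nm, slit 10 nm. K is the intercept/slope ratio of a linear fit of 1/(A₀−A) or 1/(F₀−F) vs 1/[compound].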

[10] = Growth inhibition of human TK10 cells assessed as cell growth at 10 uM incubated for 48 hrs by sulforhodamine B assay; assay type: functional; settings: TK-10, 48 h, read-out: Activity
[11] = Growth inhibition of human HCT116 cells assessed as cell growth at 10^-7 M incubated for 48 hrs by sulforhodamine B assay; assay type: functional; settings: HCT-116, 48 h, read-out: Activity; how it was run: as §2
[12] = Growth inhibition of human Caki1 cells assessed as cell growth at 10 uM incubated for 48 hrs by sulforhodamine B assay; assay type: functional; settings: CAKI-1, 48 h, read-out: Activity
How it was run: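 Primary screen at one dose (10 µM) across 60 human cancer cell lines. Readout was growth percent relative to untreated control and time-zero.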

[13] = read-out: LC50 (the source's name)
[14] = read-out: pLC50 (the source's name) (converted)

Albumin, sequence (P02769 whole entry): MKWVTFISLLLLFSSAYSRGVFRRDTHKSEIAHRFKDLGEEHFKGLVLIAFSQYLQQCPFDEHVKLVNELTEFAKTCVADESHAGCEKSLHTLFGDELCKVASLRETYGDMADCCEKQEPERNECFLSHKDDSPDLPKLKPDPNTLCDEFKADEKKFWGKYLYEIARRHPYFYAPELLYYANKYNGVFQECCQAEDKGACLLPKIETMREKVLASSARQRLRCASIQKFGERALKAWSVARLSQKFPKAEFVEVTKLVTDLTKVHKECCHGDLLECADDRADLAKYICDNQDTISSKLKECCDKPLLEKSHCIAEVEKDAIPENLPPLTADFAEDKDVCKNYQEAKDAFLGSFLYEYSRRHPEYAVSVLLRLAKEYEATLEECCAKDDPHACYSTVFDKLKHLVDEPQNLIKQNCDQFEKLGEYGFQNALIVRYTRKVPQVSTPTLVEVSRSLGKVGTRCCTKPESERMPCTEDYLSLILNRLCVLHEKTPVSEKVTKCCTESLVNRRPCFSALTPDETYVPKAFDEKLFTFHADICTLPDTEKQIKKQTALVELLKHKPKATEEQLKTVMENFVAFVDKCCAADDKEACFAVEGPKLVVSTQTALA

Compound: c1ccc(-c2nc(Nc3ccc(-c4nc5ccccc5[nH]4)cc3)nc(N3CCOCC3)n2)cc1
- GI50 ([1]; read-out: GI50): 1420 nM
- CC50 [1, 13]: 6090 nM
- TGI ([1]; read-out: TGI): 2940 nM
- GI50 ([1]; read-out: pGI50 (converted)): 1410 nM
- CC50 [1, 14]: 6030 nM
- TGI ([1]; read-out: pTGI (converted)): 2950 nM
- growth at 0.01 µM (HT-29 [2]): 105%
- growth at 0.1 µM (SK-MEL-28): 97%
- growth at 1 µM [3]: 93%
- growth at 100 µM [4]: -62%
- growth at 10 µM (SK-MEL-2): -52.7%
- GI50 (NCI-H460; read-out: GI50): 822 nM
- CC50 (NCI-H460; [13]): 6670 nM
- TGI (NCI-H460; read-out: TGI): 2460 nM
- GI50 (NCI-H460; read-out: pGI50 (converted)): 813 nM
- CC50 (NCI-H460; [14]): 6610 nM
- TGI (NCI-H460; read-out: pTGI (converted)): 2450 nM
- growth at 1 µM (SN12C): 85%
- growth at 1 µM (MDA-MB-231): 63%
- growth at 10 µM (Malme-3M): -77.3%
- growth at 100 µM [5]: -75%
- GI50 (NCI-H226; read-out: GI50): 2400 nM
- CC50 (NCI-H226; [13]): 8750 nM
- TGI (NCI-H226; read-out: TGI): 4580 nM
- GI50 (NCI-H226; read-out: pGI50 (converted)): 2400 nM
- CC50 (NCI-H226; [14]): 8710 nM
- TGI (NCI-H226; read-out: pTGI (converted)): 4570 nM
- GI50 (HT-29 [6]; read-out: GI50): 645 nM
- CC50 (HT-29 [6]; [13]): 6450 nM
- TGI (HT-29 [6]; read-out: TGI): 2190 nM
- GI50 (HT-29 [6]; read-out: pGI50 (converted)): 646 nM
- CC50 (HT-29 [6]; [14]): 6460 nM
- TGI (HT-29 [6]; read-out: pTGI (converted)): 2190 nM
- growth at 1 µM [7]: 112%
- growth at 10 µM (U-251): -67.5%
- GI50 ([8]; read-out: GI50): 31 nM
- LC50 ([8]; read-out: LC50): 31200 nM
- TGI ([8]; read-out: TGI): 601 nM
- GI50 ([8]; read-out: pGI50 (converted)): 30.9 nM
- LC50 ([8]; read-out: pLC50 (converted)): 30900 nM
- TGI ([8]; read-out: pTGI (converted)): 603 nM
- growth at 100 µM (SK-MEL-5): -91%
- growth at 0.1 µM [9]: 92%
- growth at 0.01 µM (MCF7): 92%
- K (Albumin): 1.2 ×10⁵ /M
- growth at 10 µM [10]: -58.1%
- growth at 0.1 µM [11]: 100%
- growth at 10 µM [12]: -89.4%

Compound: Clc1ccc(-c2nc(Nc3ccc(-c4nc5ccccc5[nH]4)cc3)nc(N3CCOCC3)n2)cc1
- GI50 ([1]; read-out: GI50): 520 nM
- TGI ([1]; read-out: TGI): 1830 nM
- GI50 ([1]; read-out: pGI50 (converted)): 525 nM
- TGI ([1]; read-out: pTGI (converted)): 1820 nM
- growth at 0.01 µM (HT-29 [2]): 104%
- growth at 0.1 µM (SK-MEL-28): 102%
- growth at 1 µM [3]: 15%
- growth at 100 µM [4]: -26%
- growth at 10 µM (SK-MEL-2): -71.3%
- GI50 (NCI-H460; read-out: GI50): 222 nM
- TGI (NCI-H460; read-out: TGI): 491 nM
- GI50 (NCI-H460; read-out: pGI50 (converted)): 224 nM
- TGI (NCI-H460; read-out: pTGI (converted)): 490 nM
- growth at 1 µM (SN12C): 47%
- growth at 1 µM (MDA-MB-231): -55%
- growth at 10 µM (Malme-3M): -73.4%
- growth at 100 µM [5]: -13%
- GI50 (NCI-H226; read-out: GI50): 2110 nM
- TGI (NCI-H226; read-out: TGI): 4440 nM
- GI50 (NCI-H226; read-out: pGI50 (converted)): 2090 nM
- TGI (NCI-H226; read-out: pTGI (converted)): 4470 nM
- GI50 (HT-29 [6]; read-out: GI50): 228 nM
- TGI (HT-29 [6]; read-out: TGI): 523 nM
- GI50 (HT-29 [6]; read-out: pGI50 (converted)): 229 nM
- TGI (HT-29 [6]; read-out: pTGI (converted)): 525 nM
- growth at 1 µM [7]: 32%
- growth at 10 µM (U-251): -93%
- GI50 ([8]; read-out: GI50): 216 nM
- TGI ([8]; read-out: TGI): 567 nM
- GI50 ([8]; read-out: pGI50 (converted)): 214 nM
- TGI ([8]; read-out: pTGI (converted)): 562 nM
- growth at 100 µM (SK-MEL-5): -51%
- growth at 0.1 µM [9]: 96%
- growth at 0.01 µM (MCF7): 92%
- K (Albumin): 1 ×10⁵ /M
- growth at 10 µM [10]: -94.4%
- growth at 0.1 µM [11]: 93%
- growth at 10 µM [12]: -93.6%
